Reference: publication PMC3356046 (Frontiers in Oncology, 2011)

Experiments:
[1] = tested on: BP3 human lymphoma cell line; experiment: Apoptosis, Annexin V-FITC and propidium iodide assay, BP3; assay type: cell-based
Method in brief: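 BP3 diffuse large B-cell lymphoma cells were grown in RPMI 1640 with 10% FBS and penicillin/streptomycin, then exposed to varying concentrations of test compound for 1 day. They were stained with FITC-Annexin V and propidium iodide and analysed by flow cytometry. Annexin V-negative/PI-negative cells were scored viable. Mean of two independent experiments ± SE.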

[2] = ref Wang et al., 2006b, Mi et al., 2008; cited from earlier work

SMILES	cytotoxic activity against BP3 cell lines [1]	oral MTD [2] [mg/kg]
CN(C)CC[C@H](CSc1ccccc1)Nc1ccc(S(=O)(=O)NC(=O)c2ccc(N3CCN(Cc4ccccc4-c4ccc(Cl)cc4)CC3)cc2)cc1[N+](=O)[O-] [ABT-737]	no cytotoxic activity	
Cc1cc2c(C(C)C)c(O)c(O)c(C=O)c2c(O)c1-c1c(C)cc2c(C(C)C)c(O)c(O)c(C=O)c2c1O [(−) Gossypol]		~50
